By Tmax is commonly meant the time from dosing to the highest level. The term Cmax denotes the peak of the concentration-time curve. What is called AUC(0-t) is the area under the concentration-time curve up to a stated or last time point. For orientation: CL/F means the apparent clearance, not corrected for the fraction that reaches the circulation.

The target of data set [1] is T1, Peroxisome proliferator-activated receptor gamma (Mus musculus) (UniProt P37238).
T1 sequence (whole entry): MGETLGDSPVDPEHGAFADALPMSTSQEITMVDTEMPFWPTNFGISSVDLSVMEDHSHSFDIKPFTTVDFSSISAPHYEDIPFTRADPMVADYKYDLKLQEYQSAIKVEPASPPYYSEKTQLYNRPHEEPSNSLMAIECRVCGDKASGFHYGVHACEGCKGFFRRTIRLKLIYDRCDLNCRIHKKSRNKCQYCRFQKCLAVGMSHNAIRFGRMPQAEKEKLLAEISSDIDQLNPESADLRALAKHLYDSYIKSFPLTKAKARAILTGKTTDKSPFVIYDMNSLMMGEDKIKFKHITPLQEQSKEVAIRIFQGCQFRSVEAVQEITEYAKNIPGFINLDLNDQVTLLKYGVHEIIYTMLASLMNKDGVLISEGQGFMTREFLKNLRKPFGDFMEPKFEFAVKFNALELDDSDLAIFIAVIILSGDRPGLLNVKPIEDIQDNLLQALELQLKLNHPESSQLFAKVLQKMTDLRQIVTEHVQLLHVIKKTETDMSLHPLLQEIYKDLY
As to the kind of experiment: Agonist activity at PPARgamma receptor in mouse 3T3-L1 cells assessed as adipogenesis at 20 ug/mL relative to insulin. In kind it is functional, cell-based. The method in brief:
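3T3-L1 cells were treated with compound at 20 µg/ml in the presence of insulin and adipogenesis was measured. The response to a potent PPARγ full agonist at 1 µM was set as 100%. Emax (%) is the maximal adipogenic activity with test compound.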

In data set [2] the target is T2, Peroxisome proliferator-activated receptor gamma (Homo sapiens) (UniProt P37231).
T2 sequence (whole entry): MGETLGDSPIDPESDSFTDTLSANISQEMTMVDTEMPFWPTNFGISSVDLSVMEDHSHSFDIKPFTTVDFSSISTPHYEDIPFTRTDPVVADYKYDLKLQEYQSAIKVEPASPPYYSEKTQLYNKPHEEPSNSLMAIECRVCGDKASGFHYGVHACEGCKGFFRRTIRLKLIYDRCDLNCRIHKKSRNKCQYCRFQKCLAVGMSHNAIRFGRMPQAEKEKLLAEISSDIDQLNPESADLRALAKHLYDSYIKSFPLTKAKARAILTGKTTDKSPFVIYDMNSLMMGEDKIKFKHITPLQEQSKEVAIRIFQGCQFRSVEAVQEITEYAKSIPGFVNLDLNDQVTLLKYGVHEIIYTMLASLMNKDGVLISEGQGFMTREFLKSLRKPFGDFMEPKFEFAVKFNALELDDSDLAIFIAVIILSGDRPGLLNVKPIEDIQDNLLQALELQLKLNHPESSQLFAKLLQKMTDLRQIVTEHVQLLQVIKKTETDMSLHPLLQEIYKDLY
Briefly: Agonist activity at human PPARgamma receptor expressed in HEK293 cells at 10 uM relative to PPARgamma full agonist at 1 uM.

For data set [3], the system named is Mus musculus. As to the kind of experiment: Antihyperglycemic activity in db/db mouse assessed as plasma glucose reduction at 5 mg/kg administered BID for 10 days relative to control. Also noted: scale not given: the % may be the effect or the level left. In kind it is functional. The method in brief:
(§1)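 Male db/db mice, 5 to 7 weeks old and bred in-house, were fed a chow diet and dosed b.i.d. for 10 days. Plasma glucose and body weight gain were assessed at the end of the study.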

A short description of data set [4]: Tmax in db/db mouse at 100 mg/kg, po. It counts as ADME, organism-based. Also noted: dose 100 mg/kg, route oral. To be noted: in vivo. The method in brief:
(§2)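 Female db/db mice received a single 100 mg/kg oral dose as a suspension in 0.5% CMC and Tween 80 (10 mL/kg), n = 4 per time point. Blood was drawn at 0.08 to 8.0 h and plasma was kept at -80 °C. Compound levels were measured by HPLC. Parameters came from non-compartmental analysis: Cmax and Tmax read directly, λz from terminal log-linear regression, T1/2 = 0.693/λz.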

A short description of data set [5]: Cmax in db/db mouse at 100 mg/kg, po. Set-up: dose 100 mg/kg, route oral. In kind it is ADME, organism-based. To be noted: in vivo. The method in brief: as §2
Data set [6] can be described thus: AUC (0 to 8 hrs) in db/db mouse at 100 mg/kg, po. In kind it is ADME, organism-based. Also noted: time < 8 hr, dose 100 mg/kg, route oral. The following applies: plasma. The method in brief:
as §2

Data set [7] can be described thus: Terminal elimination half life in db/db mouse at 100 mg/kg, po. In kind it is ADME, organism-based. Also noted: dose 100 mg/kg, route oral. To be noted: in vivo, read-out: beta t1/2 (converted). The method in brief: as §2
Data set [8] has as its system Mus musculus. Briefly: Volume of distribution in db/db mouse at 100 mg/kg, po. In kind it is ADME, organism-based. Set-up: dose 100 mg/kg, route oral. The following applies: in vivo. The method in brief: as §2
Data set [9] in a line: Clearance in db/db mouse at 100 mg/kg, po. It counts as ADME, organism-based. Set-up: dose 100 mg/kg, route oral. To be noted: in vivo. The method in brief: as §2
A short description of data set [10]: Drug excretion in db/db mouse assessed as elimination rate constant at 100 mg/kg, po. In kind it is ADME, organism-based. Set-up: dose 100 mg/kg, route oral. The following applies: in vivo. The method in brief: as §2
For data set [11], the system named is Mus musculus. As to the kind of experiment: Antihyperglycemic activity in db/db mouse assessed as plasma glucose reduction at 50 mg/kg administered BID for 10 days relative to control. In kind it is functional. Also noted: scale not given: the % may be the effect or the level left. The method in brief:
as §1

Data set [12] has as its system Mus musculus. As to the kind of experiment: Toxicity in db/db mouse assessed as body weight gain at 50 mg/kg administered BID relative to control. In kind it is organism-based. Also noted: dose 50 mg/kg. To be noted: in vivo. The method in brief: as §1

As to `O=S(=O)(Nc1cnc(Oc2cnc3ccccc3c2)c(Cl)c1)c1cccc(C(F)(F)F)c1`, the Emax in [1] amounted to 75%; in data set [2], 50%.
As for `O=S(=O)(Nc1cnc(Oc2cnc3ccccc3c2)c(Cl)c1)c1ccc(F)cc1Cl`, the figures for the Emax in data set [1] and in data set [2] were 51% and 39%, respectively.
For `O=S(=O)(Nc1cnc(Oc2cnc3ccccc3c2)c(Cl)c1)c1ccc(Cl)c(Cl)c1`, the Emax in data set [1] was 35%; in data set [2], 56%.
For `CN(CCOc1ccc(CC2SC(=O)NC2=O)cc1)c1ccccn1` (stereo not given) [ROSIGLITAZONE], the Activity in the data set with Mus musculus [3] was determined as 52%.
Regarding `COc1ccc(OC)c(S(=O)(=O)Nc2cnc(Oc3cnc4ccccc4c3)c(Cl)c2)c1`, the Emax in [1] turned out to be 54%; in data set [2] it was 71%.
For `Cc1ccc(S(=O)(=O)Nc2cnc(Oc3cnc4ccccc4c3)c(Cl)c2)c(C)c1` the same measures were 67% and 31%.
Take `Cc1cccc(S(=O)(=O)Nc2cnc(Oc3cnc4ccccc4c3)c(Cl)c2)c1`: the Emax in data set [1] was determined as 90%; in data set [2], 36%.
On to `O=S(=O)(Nc1cnc(Oc2cnc3ccccc3c2)c(Cl)c1)c1ccc(F)c(F)c1`, for which the Emax in data set [1] worked out at 95%; in data set [2], 86%. In [4], the time of peak concentration (Tmax) was 0.5 h. In addition, the Cmax in data set [5] was 8330 ng/mL. The AUC(0-t) at 8 h in data set [6] was determined as 25400 ng·h/mL. Further, the half-life in data set [7] was 1.76 h. In the data set with Mus musculus [8], this compound displayed a Vd of 4.78 L/kg. Besides, in [9], the CL/F was 31.2 mL/min/kg. For the same compound, the k el in data set [10] was 0.000108 s⁻¹.
As for `O=S(=O)(Nc1cnc(Oc2cnc3ccccc3c2)c(Cl)c1)c1ccc(F)c(Cl)c1`, the Emax amounted to 56% in [1] and 28% in data set [2].
In the case of `O=S(=O)(Nc1cnc(Oc2cnc3ccccc3c2)c(Cl)c1)c1ccc(F)cc1F`, the Emax stood at 56% in [1] and 32% in data set [2].
As to `O=S(=O)(Nc1cnc(Oc2cnc3ccccc3c2)c(Cl)c1)c1ccc(C(F)(F)F)cc1Cl`, the Emax in data set [1] was 57%; in data set [2], 86%.
In the same order, the values of `Cc1cc(F)ccc1S(=O)(=O)Nc1cnc(Oc2cnc3ccccc3c2)c(Cl)c1` are 73% and 83%.
For `O=S(=O)(Nc1cnc(Oc2cnc3ccccc3c2)c(Cl)c1)c1cccc(F)c1` the same measures were 80% and 62%.
For the compound `Cc1ccccc1S(=O)(=O)Nc1cnc(Oc2cnc3ccccc3c2)c(Cl)c1`, the Emax in [1] was 95%; in data set [2] it was 43%.
Turning to `COc1ccc(S(=O)(=O)Nc2cnc(Oc3cnc4ccccc4c3)c(Cl)c2)cc1OC`, the Emax was determined as 60% in data set [1] and 93% in data set [2]. Besides, the Tmax in data set [4] was 0.25 h. This compound also registered a Cmax in data set [5] of 33900 ng/mL. For the same compound, the AUC(0-t) at 8 h in data set [6] came to 146000 ng·h/mL. The half-life in [7] is 2.99 h. The compound further came in with a Vd in the data set with Mus musculus [8] of 1.23 L/kg. In data set [9], the CL/F is 4.67 mL/min/kg. Also, the Activity in the data set with Mus musculus [11] is 40%; with Mus musculus [12], 9%. In [10], the k el is 6.39e-05 s⁻¹.
